Screening data deposited in PubChem by several laboratories.
STAT1 inh – inhibitors of IFN-gamma induced STAT1 signaling | inhibition, % at 5.5 µM | NIH 3T3 STAT1-luciferase reporter, luminescence | 200,000 compounds, 0.35% hits;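 active means inhibition above a set limit, the mean inhibition across all tested compounds plus 3 SD, cut at about 34% in these data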
STAT3 blocker – STAT3 signaling inhibition | U3A cells, IL-6 STAT3-luciferase reporter, luminescence; host cell line lacks STAT1 | inhibition, % at 5.5 µM | 190,000 compounds, 0.89% hits;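 active means inhibition above the mean inhibition across all screened compounds plus 3 SD, cut at about 44% in these data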
STAT3 activator – STAT3 signaling activation; activation (% of control), % at 5.6 µM; 190,000 compounds, 0.91% hits; U3A cells, IL-6 STAT3-luciferase reporter, luminescence; 100% = signal with IL-6 EC80 alone;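 active means activation above the screen-wide mean of compound activation plus 3 SD, cut at about 130% in these data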
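Test system: STAT3-luciferase reporter U3A cells; Detection: reporter luminescence signal; Times: 1 h compound pre-exposure, 6 h IL-6 stimulation, 37 °C; Benchmarks: IL-6-only high control; Also added: IL-6 stimulus at 33 ng/mL final.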
STAT1 activator – increases IFN-gamma driven STAT1 reporter signal | NIH 3T3 STAT1-luciferase reporter, luminescence; 100% = IFN-gamma alone, no compound | activation (% of control), % at 5.5 µM | 200,000 compounds, 2.6% hits;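 active means activation above the screen-wide mean activation plus 3 SD, cut at about 130% in these data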
APP 5'UTR act – APP 5'UTR luciferase reporter activation. SH-SY5Y APP 5'UTR luciferase reporter, luminescence; zero percent = DMSO vehicle wells. 190,000 compounds, 1% hits. activation, % at 2 µM;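 active means activation above a set limit, based on mean plus 3 SD of controls, cut at about 140% in these data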
NF-kB expr up – compounds increasing NF-kB expression in human neuronal cells. NF-kB reporter expression; hits give high values. fold change at 12.5 µM. 190,000 compounds, 1.6% hits. AID 1239; in the data active means fold change above about 3.3
Large screens that a line does not name were inactive. Compounds with a hit are over-represented: about 4.9% of the library has one in this group of screens.

N#Cc1c(-c2ccc(Cl)cc2)ccn2nc(C3CCCCC3)nc12	none
O=C(Nc1nc(-c2ccc(Cl)s2)cs1)c1ccco1	STAT1 activator 129.5
COc1cccc(NC(=S)N(CCN(C)C)Cc2cccs2)c1	NF-kB expr up 5.8
Cc1ccsc1/C=N/Nc1cccc(C(=O)O)c1	STAT1 inh 89, STAT3 blocker 49, NF-kB expr up 14
Cc1ccc(CNC(=O)CCC2CCCN(Cc3cccc4cccnc34)C2)o1 (configuration not stated)	none
CCOC(=O)N1CCN(C(=O)CSc2ccc3nnc(CCNC(=O)c4ccccc4)n3n2)CC1	none
Cc1nn(C)c(Oc2cccc(C(F)(F)F)c2)c1C=O	none
Clc1cnc(N/N=C/c2cccs2)c(Cl)c1	STAT1 activator 133.9
Cc1ccc(Cc2cnc(NC(=O)c3ccco3)s2)cc1	NF-kB expr up 7.4
CC(=O)c1cccc(NC(=O)N2CCCC2C(=O)Nc2ccc3c(c2)OCO3)c1 (configuration not stated)	none
O=S(=O)(c1ccc(Cl)cc1)N1CCN(Cc2ccc(O)c3ncccc23)CC1	none
Nc1ccc(-c2nc3ncccc3o2)c(Cl)c1	STAT1 activator 145
CC(C)=N/N=C1/NC(=O)C(CC(=O)Nc2cc(Cl)ccc2C)S1 (configuration not stated)	none
CCn1cc(C(C)NC(=O)Nc2ccc3c(c2)OCO3)c(C)n1 (configuration not stated)	none
CCOC(=O)c1cc(NC(=O)Nc2nccs2)c(C)nc1C	none
Cc1ccc(NC(=O)c2c(Cl)nc3ccccn23)cc1	STAT1 activator 139.4
O=c1[nH]c(-c2ccccn2)nc2ccccc12	STAT1 activator 134.6
COCc1cc(C)nc(OCC(=O)N/N=C/c2ccc(-c3cc([N+](=O)[O-])ccc3Cl)o2)c1C#N	none
CCN1C(=O)S/C(=C\c2ccc(N3CCOCC3)cc2C)C1=O	STAT1 activator 144
C/C(NC(=O)c1cccs1)=C1\C(=O)C[C@@H]2[C@H]1C2(C)C	STAT1 activator 130
CC(C)CN(C)Cc1c(C(=O)N2CCc3ccccc3C2)nc2ccc(Cl)cn12	NF-kB expr up 5.1
CCCN(C(=O)c1ccco1)c1nnc(-c2ccccc2C)s1	none
Fc1cccc(/C=N/NC(=S)Nc2ccccc2Cl)c1	STAT1 activator 131
Nc1c(C(=O)NCc2ccco2)nnn1CC(=O)Nc1ccc2c(c1)OCO2	NF-kB expr up 4
Cc1oc(-c2cc3c(cc2Cl)OCO3)nc1CN1CCCC1c1ccc(F)cc1 (configuration not stated)	none
O=C(CCCc1nc(-c2ccccc2Cl)no1)N1CCOCC1	none
O=C(Nc1ccc(Cl)c(Cl)c1)Nc1cc(S(=O)(=O)N2CCOCC2)ccc1N1CCCC1	none
O=C(CN1C(=O)CC(c2ccco2)Sc2ccccc21)NC1CCCCC1 (configuration not stated)	none (no result: STAT3 blocker, STAT3 activator)
COc1ccc(CN(C(=O)c2cccs2)C(C(=O)NC2CCCCC2)c2ccc3ncccc3c2)cc1 (configuration not stated)	none
CCOC(=O)c1c(OCCO)nn(-c2ccccc2)c1N	none
CCOc1ccc(-n2nnnc2-c2nc3ccccc3s2)cc1	STAT1 activator 140
CCC(=O)c1ccc(OCC(O)Cn2nnc3ccccc32)cc1 (configuration not stated)	none
O=[N+]([O-])c1ccccc1NCCOc1ccccc1	STAT1 activator 129.4
COC(=O)c1c(NC(=O)CN2CCN(C(=O)c3ccco3)CC2)c2c(C)cccc2n1C	none
CC1CC1C(=O)OCc1cc(=O)n2cc(Br)ccc2n1 (configuration not stated)	STAT1 activator 136
Cc1ccc2nc(NC(=S)NC(=O)c3ccco3)sc2c1	APP 5'UTR act 163
CN1CCN(/C=N/c2sc3c(c2C#N)CCCCC3)CC1	STAT1 activator 146
c1ccc2c(c1)CCN(c1nc3ccccc3n3cnnc13)C2	none
Nc1cc(-c2nc3ncccc3o2)ccc1Cl	STAT1 activator 130
CC(C)c1ccc(CCNC(=O)c2ccc([N+](=O)[O-])cc2)cc1	none
CCOC(=O)N1CCC2(CC1)CC(=O)c1c(ccc3oc(C(=O)O)c(C)c13)O2	none
CCN(CC)CCCNC(=O)c1cc(-c2ccc(Cl)c(Cl)c2)on1	none
Cc1ccc2c(c1)N=C(c1ccc(Cl)cc1)CO2	STAT1 activator 147.8, NF-kB expr up 3.57
Cc1cccc(NC(=O)c2ccoc2C)n1	none
CCCCN(CCCC)CCNC(=O)CSCc1ccc(C)cc1	none
COc1ccc(NS(=O)(=O)c2cc(NC(=O)[C@@H](NC(=O)c3ccccc3)C(C)C)ccc2C)cc1	none
CCCCOc1ccc(-c2nnc(-c3ccncc3)o2)cc1	none
CCOC(=O)c1sc(NC(=O)c2ccccc2)cc1C	STAT1 activator 145.2, NF-kB expr up 6.73
C/C(=N/NC(N)=S)c1ccccc1[N+](=O)[O-]	none
Cc1ccc2nc(-c3ccc(NC(=S)NC(=O)CC(C)C)cc3)sc2c1	none
CSc1ccccc1-c1nnc(-c2ccccc2)o1	STAT1 activator 144, APP 5'UTR act 140, NF-kB expr up 5.5
C=CCSc1n[nH]c(-c2ccc(OC)cc2)n1	STAT1 activator 140
Cc1ccc(NC(=S)C2=C(O)c3ccccc3N(C)S2(=O)=O)cc1	none
COc1cccc(N2CCN(C(=O)c3ccc4nc(N5CCCCC5)sc4c3)CC2)c1	STAT1 activator 136.0
Cc1ccccc1S(=O)(=O)c1c(C)cc(-c2ccccc2)[nH]c1=O	none
C/C(N)=C(/C#N)C(=O)CSc1nnc(Nc2ccccc2)s1	STAT1 activator 147.8
O=C(Cc1c[nH]c2ccccc12)Nc1ccc(N2CCOCC2)cc1	none
NC(=O)CSc1ccc(-c2ccc(F)cc2)nn1	none
CC(=O)c1cccc(CN2CCCC(CCC(=O)NCc3ccc(F)c(F)c3)C2)c1 (configuration not stated)	none
CCOCCCNC(=O)C(NC(=O)Cc1cccs1)c1ccccc1 (configuration not stated)	none
Cc1cccc(NC(=O)C(=O)NCC2CCCO2)c1 (configuration not stated)	STAT1 activator 136
CN(C)c1ccc(NC(=S)NC(=O)/C=C/c2ccco2)cc1	none
O=C(CSc1nnc(-c2ccncc2)o1)Nc1ccccc1Cl	none
CCOC(=O)c1cnc2c(N=Nc3ccccc3)c(N)nn2c1N	STAT1 activator 137.5
CCN1CCCc2cc(CN(CCN3CCOCC3)C(=S)Nc3cccc(OC)c3)ccc21	none
O=C(Nc1ccc(-c2nc3ccccc3[nH]2)cc1)c1ccco1	STAT1 activator 141.0, APP 5'UTR act 169.2
CCN(CC)CCN(Cc1cc2ccc(C)cc2[nH]c1=O)C(=O)Nc1ccc(Cl)cc1	none
Cc1nc2ccccn2c1C(=O)Nc1ccc(Cl)cc1	STAT1 activator 140.3
Cc1onc(-c2ccccc2Cl)c1C(=O)Nc1ncn[nH]1	none
COc1ccc(NC(=S)NNC(=O)c2cccs2)cc1	none
Nc1nc(-c2nc3ccccc3[nH]2)cs1	STAT1 activator 140.0, APP 5'UTR act 139.7, NF-kB expr up 4.29
